Legend:
[1] = target: T1, Nicotinic acetylcholine receptor alpha 5 subunit (Musca domestica, UniProt A9XFY4); assay: Displacement of [3H]IMI from Musca domestica (house fly) brain nicotinic acetylcholine receptor
T1 sequence (A9XFY4 whole entry): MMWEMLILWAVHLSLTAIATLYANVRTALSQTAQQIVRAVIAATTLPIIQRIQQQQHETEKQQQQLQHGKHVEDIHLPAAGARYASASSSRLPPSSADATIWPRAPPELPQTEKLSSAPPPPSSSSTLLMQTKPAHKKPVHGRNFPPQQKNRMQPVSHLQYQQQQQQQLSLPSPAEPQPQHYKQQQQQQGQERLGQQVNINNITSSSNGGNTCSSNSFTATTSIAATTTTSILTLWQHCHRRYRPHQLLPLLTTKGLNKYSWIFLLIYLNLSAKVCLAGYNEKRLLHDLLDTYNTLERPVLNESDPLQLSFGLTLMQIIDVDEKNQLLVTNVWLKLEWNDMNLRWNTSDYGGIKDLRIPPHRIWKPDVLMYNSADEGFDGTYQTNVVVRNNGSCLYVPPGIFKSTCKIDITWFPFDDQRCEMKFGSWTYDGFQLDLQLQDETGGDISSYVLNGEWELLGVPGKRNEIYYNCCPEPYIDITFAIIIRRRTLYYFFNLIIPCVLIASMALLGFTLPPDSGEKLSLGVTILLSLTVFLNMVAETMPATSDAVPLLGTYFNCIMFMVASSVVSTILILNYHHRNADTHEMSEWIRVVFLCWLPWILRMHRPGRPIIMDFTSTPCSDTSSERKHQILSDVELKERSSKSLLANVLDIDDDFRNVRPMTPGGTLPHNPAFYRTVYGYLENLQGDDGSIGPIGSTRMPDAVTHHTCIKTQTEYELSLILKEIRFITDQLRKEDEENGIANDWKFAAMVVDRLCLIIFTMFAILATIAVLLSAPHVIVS
Outline: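 Native housefly (Musca domestica) brain nAChR preparation with [3H]IMI radioligand at 5 nM (Kd 5.4 nM). IC50 is the molar concentration inhibiting 50% of specific [3H]IMI binding, fitted by iterative nonlinear least-squares regression. Ki derived as IC50/(1 + [L]/Kd).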

Musca domestica [2] = assay: Insecticidal activity against Musca domestica (house fly) measured after intrathoracic compound injection in presence of cytochrome P450 inhibitor O-propyl O-(2-propynyl) phenylphosphonate; format: functional
Outline: (§1)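 Houseflies were first pretreated with the P450 inhibitor O-propyl O-(2-propynyl) phenylphosphonate, then dosed by intrathoracic injection. Lethality was scored 24 h after administration, and the 50% lethal dose was determined.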

Musca domestica [3] = assay: Insecticidal activity against Musca domestica (house fly) assessed as mortality at LD50 concentration intrathoracic injection in presence of cytochrome P450 inhibitor O-propyl O-(2-propynyl) phenylphosphonate; format: functional; outline: as §1

Structure (SMILES) | Ki [1] [nM] | LD50 (Musca domestica [2]) [mg/kg] | mortality (Musca domestica [3]) [%]
O=C(/N=C1/N(CCCCCCCCN2CCN(Cc3ccc(Cl)nc3)/C2=N\C(=O)C(F)(F)F)CCN1Cc1ccc(Cl)nc1)C(F)(F)F | 26000 | > 1 | 0
O=C(/N=C1/N(CCCCCCCN2CCN(Cc3ccc(Cl)nc3)/C2=N/C(=O)C(F)(F)F)CCN1Cc1ccc(Cl)nc1)C(F)(F)F | 2900 | > 1 | 0
O=C(/N=C1/N(CCCCCCN2CCN(Cc3ccc(Cl)nc3)/C2=N/C(=O)C(F)(F)F)CCN1Cc1ccc(Cl)nc1)C(F)(F)F | 26000 | > 1 | 0
CC(C)(CCN1CCN(Cc2ccc(Cl)nc2)/C1=N\[N+](=O)[O-])CCN1CCN(Cc2ccc(Cl)nc2)/C1=N\[N+](=O)[O-] | 1460 | > 1 | 0
O=C(CN1CCN(Cc2ccc(Cl)nc2)/C1=N\[N+](=O)[O-])OCCOC(=O)CN1CCN(Cc2ccc(Cl)nc2)/C1=N\[N+](=O)[O-] | 1550 | > 1 | 0
O=[N+]([O-])/N=C1/N(CCCOCCCN2CCN(Cc3ccc(Cl)nc3)/C2=N\[N+](=O)[O-])CCN1Cc1ccc(Cl)nc1 | 2660 | > 1 | 0
O=[N+]([O-])/N=C1/N(CCOCCN2CCN(Cc3ccc(Cl)nc3)/C2=N\[N+](=O)[O-])CCN1Cc1ccc(Cl)nc1 | 530 | > 1 | 0
O=[N+]([O-])/N=C1\N(Cc2ccc(Cl)nc2)CCN1Cc1ccc(CN2CCN(Cc3ccc(Cl)nc3)/C2=N\[N+](=O)[O-])s1 | 150 | 1 | 
O=[N+]([O-])/N=C1\N(Cc2ccc(Cl)nc2)CCN1Cc1ccc(CN2CCN(Cc3ccc(Cl)nc3)/C2=N\[N+](=O)[O-])o1 | 30 | 0.14 | 
O=[N+]([O-])/N=C1\N(Cc2ccc(Cl)nc2)CCN1Cc1cncc(CN2CCN(Cc3ccc(Cl)nc3)/C2=N\[N+](=O)[O-])c1 | 2300 | > 1 | 10
O=[N+]([O-])/N=C1\N(Cc2ccc(Cl)nc2)CCN1Cc1cccc(CN2CCN(Cc3ccc(Cl)nc3)/C2=N\[N+](=O)[O-])n1 | 5200 | > 1 | 0
O=[N+]([O-])/N=C1\N(Cc2ccc(Cl)nc2)CCN1Cc1ccccc1-c1ccccc1CN1CCN(Cc2ccc(Cl)nc2)/C1=N\[N+](=O)[O-] | 800 | > 1 | 10
O=[N+]([O-])/N=C1/N(Cc2ccc(Cc3ccc(CN4CCN(Cc5ccc(Cl)nc5)/C4=N\[N+](=O)[O-])cc3)cc2)CCN1Cc1ccc(Cl)nc1 | 17000 | > 1 | 0
O=[N+]([O-])/N=C1\N(Cc2ccc(Cl)nc2)CCN1Cc1cccc(CN2CCN(Cc3ccc(Cl)nc3)/C2=N\[N+](=O)[O-])c1 | 2770 | > 1 | 0
O=C(/N=C1/N(CCCCCN2CCN(Cc3ccc(Cl)nc3)/C2=N/C(=O)C(F)(F)F)CCN1Cc1ccc(Cl)nc1)C(F)(F)F | 16000 | > 1 | 0
O=[N+]([O-])/N=C1/N(Cc2ccc(CN3CCN(Cc4ccc(Cl)nc4)/C3=N\[N+](=O)[O-])cc2)CCN1Cc1ccc(Cl)nc1 | 2270 | > 1 | 0
O=[N+]([O-])NC1=NCCN1Cc1ccc(Cl)nc1 [IMIDACLOPRID] | 4.6 | 0.03 | 

Reference: ChEMBL document CHEMBL3045298, “Furan-2,5-dimethylene-tethered bis-imidacloprid insecticide conferring high potency” (J Agric Food Chem, 2010)
